Common to all, as to conditions: stereoisomer not certain
In experiment [1] the target is T1, UniProt Q8VGL0.
T1 sequence (whole entry): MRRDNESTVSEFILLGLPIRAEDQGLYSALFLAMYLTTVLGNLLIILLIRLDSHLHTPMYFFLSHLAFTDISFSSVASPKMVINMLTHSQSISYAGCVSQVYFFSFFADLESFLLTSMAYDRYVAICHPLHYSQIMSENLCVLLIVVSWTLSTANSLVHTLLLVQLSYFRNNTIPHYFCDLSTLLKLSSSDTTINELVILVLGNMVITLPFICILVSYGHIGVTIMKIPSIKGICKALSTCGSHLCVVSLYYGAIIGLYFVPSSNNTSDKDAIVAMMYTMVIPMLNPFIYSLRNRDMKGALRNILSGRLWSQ
In a few lines:
(§1)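 Transient luciferase assays in mammalian cell lines were common, though methods varied by source. The values come from published papers and their supplementary material, with extra details from the original authors when needed. Responsive refers to a measured signal the original authors judged statistically different from baseline, and non-responsive (inactive) to the remainder.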

Experiment [2] concerns the target T2, UniProt Q8VGU3.
T2 sequence (whole entry): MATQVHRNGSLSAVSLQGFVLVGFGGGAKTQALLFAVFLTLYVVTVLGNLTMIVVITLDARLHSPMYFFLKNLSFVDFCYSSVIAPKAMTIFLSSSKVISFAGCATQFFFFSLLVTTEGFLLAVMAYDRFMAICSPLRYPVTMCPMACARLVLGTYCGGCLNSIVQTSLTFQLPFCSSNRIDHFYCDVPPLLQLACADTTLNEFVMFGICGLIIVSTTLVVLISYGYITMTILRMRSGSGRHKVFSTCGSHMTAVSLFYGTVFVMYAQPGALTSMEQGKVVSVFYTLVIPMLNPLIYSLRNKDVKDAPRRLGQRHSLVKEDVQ
The method in brief: as §1

Experiment [3] addresses T3, UniProt Q8VGV7.
T3 sequence (whole entry): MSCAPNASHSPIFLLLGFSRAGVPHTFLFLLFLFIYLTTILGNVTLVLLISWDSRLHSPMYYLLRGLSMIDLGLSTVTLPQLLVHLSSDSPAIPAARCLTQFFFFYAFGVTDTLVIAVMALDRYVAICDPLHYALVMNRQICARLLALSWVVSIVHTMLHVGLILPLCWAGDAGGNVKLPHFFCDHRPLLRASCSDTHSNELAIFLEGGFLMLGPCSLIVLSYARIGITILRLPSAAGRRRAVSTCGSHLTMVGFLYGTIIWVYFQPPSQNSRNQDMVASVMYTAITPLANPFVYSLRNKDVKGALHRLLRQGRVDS
The method in brief: as §1

The target in experiment [4] is T4, UniProt Q8VGX3.
T4 sequence (whole entry): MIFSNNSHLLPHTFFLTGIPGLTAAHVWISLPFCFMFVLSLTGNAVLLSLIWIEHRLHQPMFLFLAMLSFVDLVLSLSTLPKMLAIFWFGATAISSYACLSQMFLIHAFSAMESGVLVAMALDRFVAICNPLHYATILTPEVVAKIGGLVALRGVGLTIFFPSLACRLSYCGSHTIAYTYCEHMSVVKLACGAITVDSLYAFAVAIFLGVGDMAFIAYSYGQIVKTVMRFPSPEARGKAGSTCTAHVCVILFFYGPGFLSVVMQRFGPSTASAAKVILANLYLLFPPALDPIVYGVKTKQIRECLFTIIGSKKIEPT
In a few lines: as §1

Experiment [5] has as its target T5, UniProt Q8VGX5.
T5 sequence (whole entry): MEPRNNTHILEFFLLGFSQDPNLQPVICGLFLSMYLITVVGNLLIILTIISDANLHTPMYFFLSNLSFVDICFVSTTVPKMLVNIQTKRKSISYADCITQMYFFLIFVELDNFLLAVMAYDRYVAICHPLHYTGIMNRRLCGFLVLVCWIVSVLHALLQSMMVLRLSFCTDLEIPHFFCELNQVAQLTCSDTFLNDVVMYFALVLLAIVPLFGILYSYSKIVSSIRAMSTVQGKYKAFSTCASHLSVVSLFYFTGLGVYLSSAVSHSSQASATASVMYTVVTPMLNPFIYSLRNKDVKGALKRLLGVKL
The method in brief: as §1

Experiment [6] addresses T6, UniProt Q8VGZ2.
T6 sequence (whole entry): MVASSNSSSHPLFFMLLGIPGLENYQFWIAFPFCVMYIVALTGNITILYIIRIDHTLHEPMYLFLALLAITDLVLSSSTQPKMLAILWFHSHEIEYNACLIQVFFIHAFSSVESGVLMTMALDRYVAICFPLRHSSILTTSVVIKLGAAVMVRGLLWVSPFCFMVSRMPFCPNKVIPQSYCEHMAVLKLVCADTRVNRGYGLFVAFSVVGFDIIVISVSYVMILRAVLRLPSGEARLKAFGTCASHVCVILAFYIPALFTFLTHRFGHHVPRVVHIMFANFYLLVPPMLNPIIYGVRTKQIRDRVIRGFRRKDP
In a few lines: as §1

The target of experiment [7] is T7, UniProt Q8VGZ7.
T7 sequence (whole entry): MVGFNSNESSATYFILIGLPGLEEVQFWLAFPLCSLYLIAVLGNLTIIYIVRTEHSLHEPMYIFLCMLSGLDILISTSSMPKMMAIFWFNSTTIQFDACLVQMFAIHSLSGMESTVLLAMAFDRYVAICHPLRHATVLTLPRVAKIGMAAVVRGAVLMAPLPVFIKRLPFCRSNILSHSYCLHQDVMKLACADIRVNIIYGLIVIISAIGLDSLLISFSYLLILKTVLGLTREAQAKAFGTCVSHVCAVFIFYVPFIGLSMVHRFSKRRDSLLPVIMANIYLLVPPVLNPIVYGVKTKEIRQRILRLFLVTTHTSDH
The method in brief: as §1

The target of experiment [8] is T8, UniProt Q8VH16.
T8 sequence (whole entry): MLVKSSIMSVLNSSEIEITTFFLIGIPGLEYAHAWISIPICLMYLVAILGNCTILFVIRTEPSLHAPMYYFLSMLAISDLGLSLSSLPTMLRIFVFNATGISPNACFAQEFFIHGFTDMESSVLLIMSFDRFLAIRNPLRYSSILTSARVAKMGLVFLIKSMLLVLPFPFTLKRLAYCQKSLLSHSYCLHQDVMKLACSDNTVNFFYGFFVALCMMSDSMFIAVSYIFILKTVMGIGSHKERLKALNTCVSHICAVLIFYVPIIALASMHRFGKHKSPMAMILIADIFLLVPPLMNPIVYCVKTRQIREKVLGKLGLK
In a few lines: as §1

The target of experiment [9] is T9, UniProt Q8VH20.
T9 sequence (whole entry): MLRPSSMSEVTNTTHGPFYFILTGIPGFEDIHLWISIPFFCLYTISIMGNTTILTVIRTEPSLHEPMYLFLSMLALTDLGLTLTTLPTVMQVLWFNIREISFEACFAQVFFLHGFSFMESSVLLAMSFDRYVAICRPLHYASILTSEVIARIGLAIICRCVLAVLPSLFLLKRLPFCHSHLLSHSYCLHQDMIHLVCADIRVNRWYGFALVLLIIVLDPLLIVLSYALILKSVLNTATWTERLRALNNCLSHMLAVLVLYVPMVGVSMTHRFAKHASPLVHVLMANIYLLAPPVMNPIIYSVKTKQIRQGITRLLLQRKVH
The method in brief: as §1
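Also: active if original authors judged signal statistically different from baseline.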

In the case of `CCCCC(Br)C(=O)O` (centres undefined), the “odorant receptor agonist call” value in experiment [1], in experiment [2], in experiment [3], in experiment [4], in [5] and in experiment [6] was “inactive” throughout. Also, the “odorant receptor agonist call” value in experiment [7] and in [8] was “inactive” in each case. Also, the “odorant receptor agonist call” value in experiment [9] is “active”.

For the origin of these results see the M2OR odorant receptor database.
